# How the values were obtained:
# Human HLM MetID study = assay type: in vitro ADME; conditions: preliminary results
# [1] = tested on: c-Myc, VEGF, Bcl-2, survivin; assay: Immunoblotting for STAT3 target gene expression in MDA-MB-231 cells; assay type: cell-based, human; conditions: 1 or 3 μM, 3–24 h
# How it was run: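 MDA-MB-231 cells were treated with 1 or 3 μM test compound for 3–24 h; controls received 0.05% DMSO. Whole-cell lysates were prepared in RIPA buffer. Equal total protein was run on SDS-PAGE and immunoblotted for c-Myc, Bcl-2, VEGF and survivin, with tubulin as loading control. Results came from two to three independent determinations.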
# pY705STAT3 = assay: Immunoblotting for pY705STAT3 in treated breast cancer cells; assay type: cell-based, human; conditions: 1–5 μM, 0–24 h (BBI-608 0.5–5 μM, 2–3 h)
# How it was run: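 Controls received 0.05% DMSO. Equal-protein RIPA whole-cell lysates were immunoblotted for pY705STAT3, STAT3 and tubulin. Results came from two to three independent determinations.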
# [2] = tested on: MDA-MB-231 and MDA-MB-468 cells; assay: Induction of apoptosis, PARP cleavage by Western blotting; assay type: cell-based, human; conditions: 1 or 3 μM, 3–24 h
# [3] = tested on: STAT3 DNA-binding activity in MDA-MB-468 cells; assay: Constitutive STAT3 DNA-binding activity in treated breast cancer cells; assay type: cell-based, human
# How it was run: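 MDA-MB-468 cells were treated with 5 μM test compound for 1–3 h; controls received 0.05% DMSO. Nuclear extracts of equal total protein were incubated with 33P-labelled hSIE probe (c-fos m67 variant) for 30 min at 30 °C. STAT3:DNA complexes were then resolved by EMSA. Results came from two to three independent determinations.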
# [4] = tested on: MDA-MB-231 or MDA-MB-468 cells; assay: Cell viability/growth of breast cancer cells harboring active STAT3; assay type: cell-based, human; conditions: at 1 μM or less
# MDA-MB-231 cells = assay: Clonogenic; assay type: cell-based, human; conditions: treated once
# How it was run: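 Cells were seeded as single-cell cultures at 250 cells per well. They were treated once the next day with test compound at 0–1 μM and cultured until large colonies were visible. Colonies were stained with crystal violet for 4 h and photographed. Data came from three independent determinations.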
# [5] = tested on: human breast cancer cells; assay: Combination treatment with docetaxel or cisplatin, CyQuant assay; assay type: cell-based; conditions: 1 μM 7g for 6 h, then 0–100 nM docetaxel or 0–20 μM cisplatin, 72 h
# [6] = tested on: EGFR, JAK2, Src, AKT and ERK1/2; assay: Immunoblotting for nonspecific effects in MDA-MB-231 cells; assay type: cell-based, human; conditions: 1 or 3 μM
compound,measurement,setting,value
O=C1OCc2cc(N(Cc3ccc(C4CCCCC4)cn3)C(=O)[C@H]3CCN3S(=O)(=O)c3c(F)c(F)c(F)c(F)c3F)ccc21 [Compound 7g],species found in HLM MetID study,Human HLM MetID study,both the parent compound and its hydroxy-acid metabolite
same,"expression of STAT3 target genes c-Myc, VEGF, Bcl-2, survivin",[1],inhibited the expression
same,pY705STAT3 in breast cancer cells,pY705STAT3,inhibited pY705STAT3 in dose- and time-dependent manner
same,PARP cleavage,[2],induced poly (ADP-ribose) polymerase (PARP) cleavage
same,earliest time of inhibition of STAT3 DNA-binding activity in cells,[3]; MDA-MB-468,5 min
same,constitutive STAT3 DNA-binding activity in cells,"[3]; cells treated with 1–5 μM (BBI-608 0.5–5 μM, 2–3 h)",inhibited to variable degrees
same,"viability, anchorage-dependent and independent growth, and colony formation",[4],strongly inhibited
same,inhibition of colony formation,MDA-MB-231 cells; 0.5 μM,significant inhibition of colony formation
same,inhibition of colony formation,MDA-MB-231 cells; 1 μM,complete inhibition of colony formation
same,response to combined treatment with docetaxel or cisplatin,[5],strong shift of the dose–response curves to the left indicative of an enhanced response
same,"effect on tyrosine kinases EGFR, JAK2, Src, or AKT and ERK1/2",[6],no measurable effect
